SMILES strings stand for the structures. In brackets after ≈: the same amount, converted by molar mass.

One test concerns Streptococcus pneumoniae. In words: Antimicrobial activity against Streptococcus pneumoniae RCMB 010010 assessed as absence of turbidity after 24 hrs. The test is classed as functional. Conditions: RCMB 010010, 24 h. In a few lines:
(§1)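 Broth microdilution in Müller–Hinton broth. DMF stocks at 1000 µg/mL were diluted in broth to give twofold serial dilutions over 500–0.007 µg/mL. Bacterial inoculum was about 10^6 CFU/mL in 96-well plates, sealed and incubated at 37 °C for 24 h in a humid chamber. MIC was taken as the lowest concentration with no visible turbidity. DMF and uninoculated-medium controls were included. Only compounds giving zones >10 mm were tested.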
For the molecule `CNc1sc(C(C)=O)c(N)c1C(=O)Nc1ccc(S(=O)(=O)Nc2onc(C)c2C)cc1`, the MIC worked out at 16.6 µg/mL (≈ 35.9 µM).
Take `Cc1noc(NS(=O)(=O)c2ccc(-n3c(S)c(C#N)c(-c4cccnc4)c(C#N)c3=O)cc2)c1C`: the MIC turned out to be 0.98 µg/mL (≈ 1.94 µM).

In the next test the test system is Escherichia coli. The test is described as follows: Antimicrobial activity against Escherichia coli RCMB 010052 assessed as inhibition zone at 5 mg/ml after 24 hrs. Conditions: RCMB 010052, 24 h, read-out: IZ. The test is classed as functional. In a few lines: (§2)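 Agar diffusion on nutrient agar seeded with 10^6 CFU/mL bacteria. Filter-paper disks were loaded with 100 µL of a 5 mg/mL compound solution in DMF, with a DMF-only control. Incubation was 37 °C for 24 h. Inhibition zone in mm (mean ± SD, triplicate plates) was measured beyond the 6 mm diameter.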
In the case of `CNc1sc(C(C)=O)c(N)c1C(=O)Nc1ccc(S(=O)(=O)Nc2onc(C)c2C)cc1`, the zone of inhibition at 5000 µg/mL amounted to 17.1 mm.
Consider `Cc1noc(NS(=O)(=O)c2ccc(-n3c(S)c(C#N)c(-c4cccnc4)c(C#N)c3=O)cc2)c1C`, for which the zone of inhibition at 5000 µg/mL was 19.2 mm.

The next test relates to Klebsiella pneumoniae. The test is described as follows: Antimicrobial activity against Klebsiella pneumoniae RCMB 010093 assessed as absence of turbidity after 24 hrs. It counts as functional. To be noted: RCMB 010093, 24 h. The gist of the method:
as §1
`CNc1sc(C(C)=O)c(N)c1C(=O)Nc1ccc(S(=O)(=O)Nc2onc(C)c2C)cc1`: the MIC came to 15.6 µg/mL (≈ 33.7 µM).
Consider `Cc1noc(NS(=O)(=O)c2ccc(-n3c(S)c(C#N)c(-c4cccnc4)c(C#N)c3=O)cc2)c1C`, for which the MIC came out at 0.98 µg/mL (≈ 1.94 µM).

The next test deals with Klebsiella pneumoniae. The test is described as follows: Antimicrobial activity against Klebsiella pneumoniae RCMB 010093 assessed as inhibition zone at 5 mg/ml after 24 hrs. The test is classed as functional. To be noted: RCMB 010093, 24 h, read-out: IZ. The gist of the method: as §2
Regarding `CNc1sc(C(C)=O)c(N)c1C(=O)Nc1ccc(S(=O)(=O)Nc2onc(C)c2C)cc1`, the zone of inhibition at 5000 µg/mL worked out at 16.9 mm.
Still for that read-out and setting: then `Cc1noc(NS(=O)(=O)c2ccc(-n3c(S)c(C#N)c(-c4cccnc4)c(C#N)c3=O)cc2)c1C`, with 21 mm.

Another test has as its system Staphylococcus epidermidis. The test is described as follows: Antimicrobial activity against Staphylococcus epidermidis RCMB 010024 assessed as inhibition zone at 5 mg/ml after 24 hrs. It counts as functional. To be noted: RCMB 010024, 24 h, read-out: IZ. The gist of the method: as §2
`CNc1sc(C(C)=O)c(N)c1C(=O)Nc1ccc(S(=O)(=O)Nc2onc(C)c2C)cc1`: the zone of inhibition at 5000 µg/mL came to 18.7 mm.
Still for that read-out and setting: the figure for `Cc1noc(NS(=O)(=O)c2ccc(-n3c(S)c(C#N)c(-c4cccnc4)c(C#N)c3=O)cc2)c1C` is 20 mm.

The subject of another test is Aspergillus fumigatus. The test is described as follows: Antifungal activity against Aspergillus fumigatus RCMB 02568 assessed as inhibition zone at 5 mg/ml after 48 hrs. To be noted: RCMB 02568, 48 h, read-out: IZ. The test is classed as functional. In a few lines: (§3)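 Disk diffusion on nutrient agar seeded with 10^4 CFU/mL fungus. Sterile filter-paper disks carried 100 µL of a 5 mg/mL DMF solution, and DMF alone served as control. Plates were incubated at 25 °C for 48 h. Mean inhibition zone in mm ± SD was read beyond the 6 mm diameter, in triplicate.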
Regarding `CNc1sc(C(C)=O)c(N)c1C(=O)Nc1ccc(S(=O)(=O)Nc2onc(C)c2C)cc1`, the zone of inhibition at 5000 µg/mL was found to be 15.8 mm.
Still for that read-out and setting: then `Cc1noc(NS(=O)(=O)c2ccc(-n3c(S)c(C#N)c(-c4cccnc4)c(C#N)c3=O)cc2)c1C`, with 21.2 mm.

Another test has as its system Geotrichum candidum. The test is described as follows: Antifungal activity against Geotrichum candidum RCMB 05097 assessed as absence of turbidity after 48 hrs. The test is classed as functional. Conditions: RCMB 05097, 48 h. The gist of the method: (§4)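 Broth microdilution in Sabouraud liquid medium. DMF stocks at 1000 µg/mL were diluted in broth to give twofold serial dilutions over 500–0.007 µg/mL. Fungal inoculum was about 10^4 CFU/mL in 96-well plates, sealed and incubated at 25 °C for 48 h in a humid chamber. MIC was taken as the lowest concentration with no visible turbidity. DMF and uninoculated-medium controls were included.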
For `CNc1sc(C(C)=O)c(N)c1C(=O)Nc1ccc(S(=O)(=O)Nc2onc(C)c2C)cc1`, the MIC worked out at 31.2 µg/mL (≈ 67.4 µM).
As to `Cc1noc(NS(=O)(=O)c2ccc(-n3c(S)c(C#N)c(-c4cccnc4)c(C#N)c3=O)cc2)c1C`, the MIC was determined as 0.49 µg/mL (≈ 0.971 µM).

Another test deals with Streptococcus pneumoniae. In words: Antimicrobial activity against Streptococcus pneumoniae RCMB 010010 assessed as inhibition zone at 5 mg/ml after 24 hrs. To be noted: RCMB 010010, 24 h, read-out: IZ. The test is classed as functional. The gist of the method: as §2
With `CNc1sc(C(C)=O)c(N)c1C(=O)Nc1ccc(S(=O)(=O)Nc2onc(C)c2C)cc1`, the zone of inhibition at 5000 µg/mL turned out to be 16.6 mm.
On the same count and under the same terms, then `Cc1noc(NS(=O)(=O)c2ccc(-n3c(S)c(C#N)c(-c4cccnc4)c(C#N)c3=O)cc2)c1C`, with 21.3 mm.

A further test has as its system Geotrichum candidum. In words: Antifungal activity against Geotrichum candidum RCMB 05097 assessed as inhibition zone at 5 mg/ml after 48 hrs. The test is classed as functional. Conditions: RCMB 05097, 48 h, read-out: IZ. In a few lines:
as §3
For the molecule `CNc1sc(C(C)=O)c(N)c1C(=O)Nc1ccc(S(=O)(=O)Nc2onc(C)c2C)cc1`, the zone of inhibition at 5000 µg/mL worked out at 16.4 mm.
As to `Cc1noc(NS(=O)(=O)c2ccc(-n3c(S)c(C#N)c(-c4cccnc4)c(C#N)c3=O)cc2)c1C`, the zone of inhibition at 5000 µg/mL worked out at 22 mm.

Another test deals with Staphylococcus epidermidis. The test is described as follows: Antimicrobial activity against Staphylococcus epidermidis RCMB 010024 assessed as absence of turbidity after 24 hrs. It counts as functional. Conditions: RCMB 010024, 24 h. In a few lines: as §1
As to `CNc1sc(C(C)=O)c(N)c1C(=O)Nc1ccc(S(=O)(=O)Nc2onc(C)c2C)cc1`, the MIC amounted to 7.81 µg/mL (≈ 16.8 µM).
For the molecule `Cc1noc(NS(=O)(=O)c2ccc(-n3c(S)c(C#N)c(-c4cccnc4)c(C#N)c3=O)cc2)c1C`, the MIC was 1.95 µg/mL (≈ 3.86 µM).

In another test the test system is Proteus vulgaris. The test is described as follows: Antimicrobial activity against Proteus vulgaris RCMB 010085 assessed as inhibition zone at 5 mg/ml after 24 hrs. It counts as functional. Conditions: RCMB 010085, 24 h, read-out: IZ. The gist of the method:
as §2
Consider `CNc1sc(C(C)=O)c(N)c1C(=O)Nc1ccc(S(=O)(=O)Nc2onc(C)c2C)cc1`, for which the zone of inhibition at 5000 µg/mL was 18.2 mm.
Take `Cc1noc(NS(=O)(=O)c2ccc(-n3c(S)c(C#N)c(-c4cccnc4)c(C#N)c3=O)cc2)c1C`: the zone of inhibition at 5000 µg/mL was 17.6 mm.

The test system of the next test is Bacillus subtilis. In words: Antimicrobial activity against Bacillis subtilis RCMB 010067 assessed as inhibition zone at 5 mg/ml after 24 hrs. It counts as functional. Conditions: RCMB 010067, 24 h, read-out: IZ. In a few lines: as §2
Turning to `CNc1sc(C(C)=O)c(N)c1C(=O)Nc1ccc(S(=O)(=O)Nc2onc(C)c2C)cc1`, the zone of inhibition at 5000 µg/mL stood at 19.1 mm.
As to `Cc1noc(NS(=O)(=O)c2ccc(-n3c(S)c(C#N)c(-c4cccnc4)c(C#N)c3=O)cc2)c1C`, the zone of inhibition at 5000 µg/mL was 22.6 mm.

The test system of the next test is Syncephalastrum racemosum. In words: Antifungal activity against Syncephalastrum racemosum RCMB 05922 assessed as absence of turbidity after 48 hrs. The test is classed as functional. To be noted: RCMB 05922, 48 h.
With `CNc1sc(C(C)=O)c(N)c1C(=O)Nc1ccc(S(=O)(=O)Nc2onc(C)c2C)cc1`, the MIC stood at 62.5 µg/mL (≈ 135 µM).
Take `Cc1noc(NS(=O)(=O)c2ccc(-n3c(S)c(C#N)c(-c4cccnc4)c(C#N)c3=O)cc2)c1C`: the MIC was 3.9 µg/mL (≈ 7.73 µM).

The subject of a further test is Escherichia coli. In words: Antimicrobial activity against Escherichia coli RCMB 010052 assessed as absence of turbidity after 24 hrs. The test is classed as functional. Conditions: RCMB 010052, 24 h. In a few lines:
as §1
For `CNc1sc(C(C)=O)c(N)c1C(=O)Nc1ccc(S(=O)(=O)Nc2onc(C)c2C)cc1`, the MIC was found to be 15.6 µg/mL (≈ 33.7 µM).
`Cc1noc(NS(=O)(=O)c2ccc(-n3c(S)c(C#N)c(-c4cccnc4)c(C#N)c3=O)cc2)c1C`: the MIC turned out to be 3.9 µg/mL (≈ 7.73 µM).

The subject of the next test is Syncephalastrum racemosum. In words: Antifungal activity against Syncephalastrum racemosum RCMB 05922 assessed as inhibition zone at 5 mg/ml after 48 hrs. The test is classed as functional. To be noted: RCMB 05922, 48 h, read-out: IZ.
As for `CNc1sc(C(C)=O)c(N)c1C(=O)Nc1ccc(S(=O)(=O)Nc2onc(C)c2C)cc1`, the zone of inhibition at 5000 µg/mL turned out to be 14.1 mm.
The same measure, in the same setting: the figure for `Cc1noc(NS(=O)(=O)c2ccc(-n3c(S)c(C#N)c(-c4cccnc4)c(C#N)c3=O)cc2)c1C` is 19.2 mm.

The next test concerns Bacillus subtilis. The test is described as follows: Antimicrobial activity against Bacillis subtilis RCMB 010067 assessed as absence of turbidity after 24 hrs. The test is classed as functional. Conditions: RCMB 010067, 24 h. In a few lines: as §1
In the case of `CNc1sc(C(C)=O)c(N)c1C(=O)Nc1ccc(S(=O)(=O)Nc2onc(C)c2C)cc1`, the MIC is 3.9 µg/mL (≈ 8.41 µM).
As for `Cc1noc(NS(=O)(=O)c2ccc(-n3c(S)c(C#N)c(-c4cccnc4)c(C#N)c3=O)cc2)c1C`, the MIC was 0.24 µg/mL (≈ 0.476 µM).

The subject of another test is Aspergillus fumigatus. In words: Antifungal activity against Aspergillus fumigatus RCMB 02568 assessed as absence of turbidity after 48 hrs. It counts as functional. To be noted: RCMB 02568, 48 h. In a few lines: as §4
On to `CNc1sc(C(C)=O)c(N)c1C(=O)Nc1ccc(S(=O)(=O)Nc2onc(C)c2C)cc1`, for which the MIC came to 62.5 µg/mL (≈ 135 µM).
With `Cc1noc(NS(=O)(=O)c2ccc(-n3c(S)c(C#N)c(-c4cccnc4)c(C#N)c3=O)cc2)c1C`, the MIC came out at 0.98 µg/mL (≈ 1.94 µM).

The next test relates to Proteus vulgaris. The test is described as follows: Antimicrobial activity against Proteus vulgaris RCMB 010085 assessed as absence of turbidity after 24 hrs. It counts as functional. Conditions: RCMB 010085, 24 h. The gist of the method: as §1
Consider `CNc1sc(C(C)=O)c(N)c1C(=O)Nc1ccc(S(=O)(=O)Nc2onc(C)c2C)cc1`, for which the MIC stood at 3.9 µg/mL (≈ 8.41 µM).
For the molecule `Cc1noc(NS(=O)(=O)c2ccc(-n3c(S)c(C#N)c(-c4cccnc4)c(C#N)c3=O)cc2)c1C`, the MIC was found to be 7.81 µg/mL (≈ 15.5 µM).

The term MIC denotes the smallest concentration in the dilution series that meets the test's criterion for growth inhibition.

The record behind these values is ChEMBL document CHEMBL3351454, “Design, synthesis, antimicrobial evaluation and molecular docking studies of some new thiophene, pyrazole and pyridone derivatives bearing sulfisoxazole moiety” (2014).
